# KCNK3 block: human KCNK3 channel inhibition, primary screen; O14649; CHO-KCNK3 thallium flux, FluxOR fluorescence; hits give low values; B-score at 10 µM; 340,000 compounds, 0.84% hits; AID 602410;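 active = B-score under library mean minus 4 SD, starting fluorescence ratio at most library mean plus 5 SD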;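 also: more negative B-score means stronger inhibition of thallium flux through KCNK3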
# KCNQ1 pot: potentiators or activators of human KCNQ1 potassium channel; P51787; CHO-K1 KCNQ1, thallium flux FluxOR fluorescence; hits give high values; B-score at 10 µM; 310,000 compounds, 0.35% hits; AID 2648;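 active = fluorescence ratio B-score, a plate-corrected score, at least three library SD, with initial intensity B-score within 5 SD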
#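 Assay system: CHO-K1 cells stably expressing KCNQ1; Medium: assay buffer with matched DMSO; Also added: K+/Tl+ depolarizing stimulus; Dosing: single dose; Timing: dye 90 min, compound 20 min, room temperature; Measured by: kinetic FluxOR thallium fluorescence, 10-s 1-Hz baseline, 110-s post-stimulus read; Read-out: peak-minus-minimum fluorescence over initial fluorescence, negative-control normalized, B-scored.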
# KCNQ1 block: inhibitors of human KCNQ1 potassium channel; AID 2642; 310,000 compounds, 1.3% hits; P51787; CHO-K1 KCNQ1, FluxOR thallium flux fluorescence; hits give high values; B-score at 10 µM;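 active = compounds whose thallium flux B-score, printed positive for inhibition, exceeds three library SD while starting fluorescence stays within three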;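 also: channel opened by potassium depolarization with thallium stimulus after 20 min compound exposure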
# KCNK9 inh: human KCNK9 channel inhibition; HEK293 KCNK9, FluxOR thallium flux fluorescence; hits give low values; AID 488922; 310,000 compounds, 1.2% hits; Q9NPC2; B-score at 10 µM;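 active = ratio B-score over 3 SD below the library mean, with starting fluorescence within 5 SD of its mean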;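 also: negative B-score means less thallium flux so channel inhibition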
# Target sequence (Q9NPC2 whole entry, looked up): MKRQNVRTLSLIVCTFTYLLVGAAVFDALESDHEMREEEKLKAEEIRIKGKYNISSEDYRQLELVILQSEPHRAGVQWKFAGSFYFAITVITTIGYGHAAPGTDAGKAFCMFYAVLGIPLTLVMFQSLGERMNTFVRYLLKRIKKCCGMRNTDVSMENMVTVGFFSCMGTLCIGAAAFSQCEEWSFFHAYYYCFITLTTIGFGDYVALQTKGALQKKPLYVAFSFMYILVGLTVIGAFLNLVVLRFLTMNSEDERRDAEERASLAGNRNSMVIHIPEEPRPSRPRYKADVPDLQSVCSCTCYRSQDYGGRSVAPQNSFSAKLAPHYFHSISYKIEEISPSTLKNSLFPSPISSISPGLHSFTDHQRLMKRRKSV
# hERG protect: compounds protecting human hERG from proarrhythmic drug block; Q12809; CHO-hERG, FluxOR thallium flux, dofetilide IC70 present; activation (rescue from dofetilide block), less the hit threshold, % at 10 µM; 310,000 compounds, 0.51% hits; AID 1511;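 active = activation above the mean of controls blocked by dofetilide plus 5 SD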;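 also: thallium influx through hERG after potassium depolarization seen as dye fluorescence rise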
# KCNK9 block conf: human KCNK9 inhibitor confirmation; 4,900 compounds, 43% hits; shares compounds with KCNK9 inh; AID 492992; HEK293 KCNK9 cells, FluxOR thallium flux fluorescence; inhibition, % at 10 µM;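 active = thallium signal inhibited by more than 5 SD of the compound-free buffer control wells, on both duplicate plates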
# Kir2-1 spec: selectivity of KCNK9 modulators against mouse Kir2.1; AID 492993; 4,900 compounds, 4% hits; shares compounds with KCNK9 inh; Kir2.1 cells, FluxOR thallium flux fluorescence; inhibition, % at 10 µM;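 active = thallium signal drop more than 5 SD beyond the mean of the no-compound control wells, seen in both duplicate plates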;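 also: signal is fluorescence rise after thallium addition divided by baseline fluorescence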
# KCNK9 uninduced: second counter-screen for KCNK9 modulators: effect in non-induced cells; 4,900 compounds, 40% hits; non-induced KCNK9-HEK293, FluxOR thallium flux; shares compounds with KCNK9 inh; inhibition, % at 10 µM; AID 492997;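 active = thallium signal drop beyond 5 SD of the untreated control mean, on both duplicate plates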
# Numbers stand for hits; 0 = inactive; - = not tested or not shown. Sampled rows, rich in hits. Any-hit rate of the full collection: about 3.1%.
SMILES,KCNK3 block,KCNQ1 pot,KCNQ1 block,KCNK9 inh,hERG protect,KCNK9 block conf,Kir2-1 spec,KCNK9 uninduced
COC(=O)C1=C(C)NC(C)=C(C(=O)OC)C1c1ccc(OC(=O)c2oc3ccccc3c2C)c(OC)c1,0,0,0,-9.6,0,62%,0,34%
O=S(=O)(Nc1nc(-c2sccc2Cl)cs1)c1cc(Cl)ccc1Cl,0,47,0,0,47,0,0,0
COC(=O)c1cccc(-n2nnnc2SCC(=O)Nc2nc3c(s2)CCCC3)c1,0,0,0,0,0,-,-,-
O=C(c1cc(COc2ccc3ncccc3c2)on1)N1CCC(O)CC1,0,0,0,0,0,-,-,-
CCCOc1ccc(N2CC(C(=O)NC3=NCCS3)CC2=O)cc1 (configuration not stated),0,0,0,0,0,-,-,-
Cc1ccc(Cl)c(OC(=O)Cn2cnc3c2c(=O)n(C)c(=O)n3C)c1,0,0,0,0,0,-,-,-
C/C(=N\NC(=O)CC#N)C1COc2ccccc2O1 (configuration not stated),0,0,0,0,0,-,-,-
CC1CC(C)CN(S(=O)(=O)c2ccc3c(c2)CC(C)N3C(=O)C2CC2)C1 (configuration not stated),0,0,0,0,0,0,0,0
CCOC(=O)/C(=C/c1ccco1)NC(=O)c1ccc(Br)o1,0,0,0,0,0,-,-,-
CC(C)C(Sc1nc(-c2ccccc2)cc(-c2ccccc2)c1C#N)C(=O)O (configuration not stated),0,0,0,0,0,0,0,0
Cn1c(=O)[nH]c2ccc([N+](=O)[O-])nc21,0,0,0,0,0,-,-,-
CCNC(=S)NNC(=O)CCn1cc(C)cn1,0,0,0,0,0,-,-,-
CC(C)C[C@@H](CNC(=O)OC(C)(C)C)NC(=O)c1nc[nH]c1C(=O)N[C@@H](CC(C)C)C(=O)CNC[C@H](CC(C)C)NC(=O)c1nc[nH]c1C(=O)N[C@@H](Cc1c[nH]c2ccccc12)C(=O)OC(C)(C)C,0,-,-,-,-,-,-,-
C[C@H](NC(=O)c1nc[nH]c1C(=O)N[C@@H](CCCCNC(=O)OC(C)(C)C)C(=O)OC(C)(C)C)c1ccccc1,0,0,0,-11,0,0,0,29%
O=C(NN1C(=O)c2ccccc2C1=O)C1C2CCCCC21 (configuration not stated),0,0,0,0,0,0,0,0
CCN(C(=O)CSc1nc2cc(Cl)ccc2c(=O)n1Cc1ccco1)C1CCS(=O)(=O)C1 (configuration not stated),0,0,0,-10.4,0,0,0,0
Cc1nc2sc(C(=O)Nc3ccccc3Cc3ccccc3)c(C)c2c(=O)[nH]1,0,0,0,0,0,-,-,-
O=C1N/C(=N/S(=O)(=O)Cc2ccccc2)S/C1=C/c1ccc2c(c1)OCO2,0,0,0,0,0,0,0,0
CCOC(=O)c1ccc(NC(=O)c2ccco2)cc1,0,0,0,0,0,-,-,-
CCOC(=O)C1=CN(Cc2ccco2)S(=O)(=O)N(C)C1CC (configuration not stated),0,-,-,-,-,-,-,-
COCCN(CCOc1cc(C)cc(C)c1)Cc1ccc(Cl)cc1,0,0,0,0,0,0,0,0
CCN1C(=O)[C@H]2[C@@H](c3ccc(-c4cccc(Cl)c4)c(OC)c3)N[C@@](CC(C)C)(C(=O)OC)[C@H]2C1=O,0,0,0,-9.9,0,44%,0,44%
CCn1cc(CCCC(=O)NCc2cccnc2)c2ccccc21,0,0,0,0,0,-,-,-
Cc1ccccc1SC1CCN(Cc2nc(C3CC3)no2)CC1,0,0,0,0,0,-,-,-
COc1ccc(C(C)(C)C)cc1NC(=O)CNc1cccc2ccccc12,0,0,0,0,0,0,0,0
SMILES,KCNK3 block,KCNQ1 pot,KCNQ1 block,KCNK9 inh,hERG protect,KCNK9 block conf,Kir2-1 spec,KCNK9 uninduced
CCOC(=O)COc1nc(-c2ccco2)cc(-c2ccco2)c1C#N,0,0,0,-10.5,0,67.0%,0,36.0%
O=C(Nc1ccccc1N1CCCC1)c1ccccc1F,0,0,0,0,0,-,-,-
COc1cc([N+](=O)[O-])ccc1NC(=O)CCS(=O)(=O)c1ccc2c(c1)n(C)c(=O)c(=O)n2C,0,0,0,0,0,-,-,-
O=C(CCCOc1ccc(Cl)cc1Cl)N1CCc2ccccc2C1,0,0,0,0,0,0,0,0
C#C[C@]1(O)CCC2C3CCC4=Cc5oncc5CC4(C)C3CCC21C (some centres not stated),0,0,0,0,0,-,-,-
CC1=CC(C)(C)N(C(=O)c2ccccc2)c2ccc(C)cc21,0,0,0,0,0,-,-,-
Cc1ccc(S(=O)(=O)NC(C)C(=O)OCC(=O)N(C)c2ccccc2)cc1 (configuration not stated),0,-,-,-,-,-,-,-
Clc1ccc(-c2ccc(-c3nn4c(-c5ccco5)nnc4s3)o2)cc1,0,0,0,-9.8,0,40%,0,0
O=C(Nc1cccc(Cl)c1)N(CCN1CCOCC1)Cc1cccc(Cl)c1,-11,0,6,-12,0,54%,0,34%
Cc1nc2c(-c3ccccc3)c(C)nn2c(C)c1CCC(=O)O,0,0,0,0,0,-,-,-
CCOC(=O)c1[nH]ncc1CN1CCCC(C(=O)c2cccc(OC(C)C)c2)C1 (configuration not stated),0,0,0,0,0,-,-,-
CCOc1cc(/C=C2/SC(=S)N(C)C2=O)ccc1Oc1ccc([N+](=O)[O-])cc1[N+](=O)[O-],-,0,0,0,0,-,-,-
COc1ccc(NC(=O)c2ccccc2NS(=O)(=O)c2ccc(C)cc2)c([N+](=O)[O-])c1,0,0,0,0,0,-,-,-
Cc1cccc(/C=N/n2c(COc3ccccc3)n[nH]c2=S)c1,0,14,0,-9,0,0,0,0
COCCNC(=O)CSc1nnc(NC(=O)C2CC(=O)N(c3ccccc3OC)C2)s1 (configuration not stated),0,0,0,0,0,-,-,-
CCOC(=O)c1sc(NC(=S)NC(=O)c2ccccc2Cl)c(C(=O)OCC)c1C,0,0,0,-9.1,0,0,0,0
CCOc1ccc(Oc2ccc(C(F)(F)F)cc2N)cc1,0,0,0,0,0,-,-,-
Cc1ccc(C2=NCCn3c2c2ccc(C(F)(F)F)cc2[n+]3[O-])cc1,0,0,0,0,0,-,-,-
O=C(NCc1ccco1)c1ccccc1F,0,0,0,0,0,-,-,-
CC(C)Oc1ccc(C(=O)Nc2ccccc2N2CCCC2)cc1,0,0,0,-14,0,58%,0,29%
O=C(O)CN1C(=O)/C(=C\c2cc([N+](=O)[O-])ccc2OCc2ccccc2Cl)SC1=S,0,0,0,0,0,0,0,0

# Source: PubChem BioAssay (Johns Hopkins Ion Channel Center)
